Results from ChEMBL document CHEMBL1649124, “Genetic variability among ampC genes from acinetobacter genomic species 3” (Antimicrob Agents Chemother, 2009).

Experiments:
Conditions in all cases: Acinetobacter pittii
[1] = test system: CO/N=C(\C(=O)N[C@@H]1C(=O)N2C(C(=O)O)=C(COC(N)=O)CS[C@H]12)c1ccco1; experiment: (§1) Ratio of Kcat to Km for Acinetobacter genomosp. 3 isolate 103 ADC-16
Summary of the method: (§2)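 AmpC genes from AG3 clinical isolates were cloned into pGEX-6P-1 and expressed as GST fusions. The mature enzyme was purified free of GST, giving a 43 kDa SDS-PAGE band of 95% purity. Kinetics were read spectrophotometrically at 25°C in PBS with 20 mg/liter BSA, three repeats. For poor substrates, Km was taken as Ki in competitive assays with Centa as reporter substrate. Vmax came from the Michaelis-Menten equation at six times Km antibiotic.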

[2] = test system: CC(C)(O/N=C(\C(=O)N[C@@H]1C(=O)N2C(C(=O)[O-])=C(C[n+]3ccccc3)CS[C@H]12)c1csc(N)n1)C(=O)O; experiment: as §1; summary of the method: as §2
[3] = test system: CO/N=C(\C(=O)N[C@@H]1C(=O)N2C(C(=O)O)=C(COC(C)=O)CS[C@H]12)c1csc(N)n1; experiment: as §1; summary of the method: as §2
[4] = test system: CO[C@@]1(NC(=O)Cc2cccs2)C(=O)N2C(C(=O)O)=C(COC(N)=O)CS[C@@H]21; experiment: as §1; summary of the method: as §2
[5] = test system: CC(=O)OCC1=C(C(=O)O)N2C(=O)[C@@H](NC(=O)Cc3cccs3)[C@H]2SC1; experiment: as §1; summary of the method: as §2
[6] = test system: CO/N=C(\C(=O)N[C@@H]1C(=O)N2C(C(=O)O)=C(COC(N)=O)CS[C@H]12)c1ccco1; experiment: (§3) Activity of Acinetobacter genomosp. 3 isolate 103 ADC-16; summary of the method: as §2
[7] = test system: CC(C)(O/N=C(\C(=O)N[C@@H]1C(=O)N2C(C(=O)[O-])=C(C[n+]3ccccc3)CS[C@H]12)c1csc(N)n1)C(=O)O; experiment: as §3; summary of the method: as §2
[8] = test system: CO/N=C(\C(=O)N[C@@H]1C(=O)N2C(C(=O)O)=C(COC(C)=O)CS[C@H]12)c1csc(N)n1; experiment: as §3; summary of the method: as §2
[9] = test system: CO[C@@]1(NC(=O)Cc2cccs2)C(=O)N2C(C(=O)O)=C(COC(N)=O)CS[C@@H]21; experiment: as §3; summary of the method: as §2
[10] = test system: CC(=O)OCC1=C(C(=O)O)N2C(=O)[C@@H](NC(=O)Cc3cccs3)[C@H]2SC1; experiment: as §3; summary of the method: as §2
[11] = test system: C[C@H]1[C@H](NC(=O)/C(=N\OC(C)(C)C(=O)O)c2csc(N)n2)C(=O)N1S(=O)(=O)O; experiment: as §3; summary of the method: as §2

Substance: ADC-16 protein (Acinetobacter genomosp. 3) (from UniProt Q0VTR8)
- kcat/Km [1]: 2.34e+06 M⁻¹ s⁻¹
- kcat/Km [2]: 212000 M⁻¹ s⁻¹
- kcat/Km [3]: 212000 M⁻¹ s⁻¹
- kcat/Km [4]: 1.88e+06 M⁻¹ s⁻¹
- kcat/Km [5]: 9.92e+06 M⁻¹ s⁻¹
- Km [6]: 0.27 µM
- kcat [6]: 0.62 s⁻¹
- Km [7]: 110 µM
- kcat [7]: 0.02 s⁻¹
- Km [8]: 0.32 µM
- kcat [8]: 0.07 s⁻¹
- Km [9]: 0.18 µM
- kcat [9]: 0.33 s⁻¹
- Km [10]: 139 µM
- kcat [10]: 1380 s⁻¹
- Km [11]: 3.85 µM
